Source: ChEMBL document CHEMBL4184148 (Bioorg Med Chem Lett, 2017)

Tests used:
[1] = tested on: Tyrosine-protein kinase ABL1 (Homo sapiens), P00519 [H396P]; assay: Binding affinity to human non-phosphorylated ABL1 H396P mutant (S229 to K512 residues) expressed in HEK293 cells at 1 uM by Kinomescan method relative to control; type: cell-based
[2] = tested on: Tyrosine-protein kinase ABL1 (Homo sapiens), P00519 [H396P]; assay: Binding affinity to human phosphorylated ABL1 H396P mutant (S229 to K512 residues) expressed in HEK293 cells at 1 uM by Kinomescan method relative to control; type: cell-based
[3] = tested on: Tyrosine-protein kinase ABL1 (Homo sapiens), P00519 [M351T]; assay: Binding affinity to human phosphorylated ABL1 M351T mutant (S229 to K512 residues) expressed in HEK293 cells at 1 uM by Kinomescan method relative to control; type: cell-based
[4] = target: Activin receptor type-1-like (Homo sapiens) (UniProt P37023); assay: Binding affinity to wild-type human ACVRL1 (L164 to Q503 residues) expressed in Escherichia coli BL21 at 1 uM by Kinomescan method relative to control
[5] = target: RAC-beta serine/threonine-protein kinase (Homo sapiens) (UniProt P31751); assay: Binding affinity to wild-type human partial length AKT2 expressed in Escherichia coli BL21 at 1 uM by Kinomescan method relative to control
Method in brief: (§1)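 Kinome-wide competition binding panel run by an outside provider, with each compound tested at a single concentration. Activity is read against the kinase panel.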

[6] = target: BMP-2-inducible protein kinase (Homo sapiens) (UniProt Q9NSY1); assay: Binding affinity to wild-type human partial length BIKE (S34 to N329 residues) expressed in Escherichia coli BL21 at 1 uM by Kinomescan method relative to control
[7] = target: Serine/threonine-protein kinase BRSK1 (Homo sapiens) (UniProt Q8TDC3); assay: Binding affinity to wild-type human partial length BRSK1 (M1 to E754 residues) expressed in Escherichia coli BL21 at 1 uM by Kinomescan method relative to control
[8] = target: Serine/threonine-protein kinase MRCK gamma (Homo sapiens) (UniProt Q6DT37); assay: Binding affinity to wild-type human partial length DMPK2 (S46 to S408 residues) expressed in Escherichia coli BL21 at 1 uM by Kinomescan method relative to control
[9] = target: Serine/threonine-protein kinase 17B (Homo sapiens) (UniProt O94768); assay: Binding affinity to wild-type human full length DRAK2 (M1 to C372 residues) expressed in Escherichia coli BL21 at 1 uM by Kinomescan method relative to control
Method in brief: (§2)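 Run as one kinome-wide competition binding panel with each compound at a single fixed concentration. Results were plotted as a kinome-wide selectivity map.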

[10] = tested on: Epidermal growth factor receptor (Homo sapiens), P00533 [L861Q]; assay: Binding affinity to human partial length EGFR L861Q mutant (R669 to V1011 residues) expressed in Escherichia coli BL21 at 1 uM by Kinomescan method relative to control
[11] = target: Ephrin type-A receptor 4 (Homo sapiens) (UniProt P54764); assay: Binding affinity to wild-type human partial length EPHA4 (T601 to R897 residues) expressed in Escherichia coli BL21 at 1 uM by Kinomescan method relative to control
[12] = target: Ephrin type-A receptor 8 (Homo sapiens) (UniProt P29322); assay: Binding affinity to wild-type human partial length EPHA8 (Q608 to C920 residues) expressed in Escherichia coli BL21 at 1 uM by Kinomescan method relative to control
[13] = target: Mitogen-activated protein kinase 1 (Homo sapiens) (UniProt P28482); assay: Binding affinity to wild-type human full length ERK2 (M1 to S360 residues) expressed in Escherichia coli BL21 at 1 uM by Kinomescan method relative to control; method in brief: as §2
[14] = target: Focal adhesion kinase 1 (Homo sapiens) (UniProt Q05397); assay: Binding affinity to wild-type human partial length FAK (D402 to R696 residues) expressed in Escherichia coli BL21 at 1 uM by Kinomescan method relative to control
[15] = target: Glycogen synthase kinase-3 alpha (Homo sapiens) (UniProt P49840); assay: Binding affinity to wild-type human full length GSK3A (M1 to S483 residues) expressed in Escherichia coli BL21 at 1 uM by Kinomescan method relative to control; method in brief: as §2
[16] = target: Mitogen-activated protein kinase kinase kinase 15 (Homo sapiens) (UniProt Q6ZN16); assay: Binding affinity to wild-type human partial length MAP3K15 (T625 to L932 residues) expressed in HEK293 cells at 1 uM by Kinomescan method relative to control; type: cell-based
[17] = target: Serine/threonine-protein kinase Nek5 (Homo sapiens) (UniProt Q6P3R8); assay: Binding affinity to wild-type human partial length NEK5 (M1 to M279 residues) expressed in Escherichia coli BL21 at 1 uM by Kinomescan method relative to control
[18] = target: Serine/threonine-protein kinase Nek9 (Homo sapiens) (UniProt Q8TD19); assay: Binding affinity to wild-type human partial length NEK9 (P32 to R328 residues) expressed in Escherichia coli BL21 at 1 uM by Kinomescan method relative to control
[19] = target: Mitogen-activated protein kinase kinase kinase 14 (Homo sapiens) (UniProt Q99558); assay: Binding affinity to wild-type human partial length NIK (L318 to P947 residues) expressed in HEK293 cells at 1 uM by Kinomescan method relative to control; type: cell-based
[20] = target: Calcium-dependent protein kinase 1 (Plasmodium falciparum) (UniProt P62344); assay: Binding affinity to wild-type Plasmodium falciparum full length CDPK1 (M1 to S524 residues) expressed in HEK293 cells at 1 uM by Kinomescan method relative to control; type: cell-based
[21] = target: Serine/threonine-protein kinase pim-1 (Homo sapiens) (UniProt P11309); assay: Binding affinity to wild-type human partial length PIM1 (A15 to K313 residues) expressed in Escherichia coli BL21 at 1 uM by Kinomescan method relative to control
[22] = target: Serine/threonine-protein kinase RIO3 (Homo sapiens) (UniProt O14730); assay: Binding affinity to wild-type human full length RIOK3 (M1 to E519 residues) expressed in Escherichia coli BL21 at 1 uM by Kinomescan method relative to control; method in brief: as §1
[23] = target: Serine/threonine-protein kinase 33 (Homo sapiens) (UniProt Q9BYT3); assay: Binding affinity to wild-type human full length STK33 (M1 to L514 residues) expressed in Escherichia coli BL21 at 1 uM by Kinomescan method relative to control; method in brief: as §1
[24] = target: Serine/threonine-protein kinase tousled-like 2 (Homo sapiens) (UniProt Q86UE8); assay: Binding affinity to wild-type human partial length TLK2 (E424 to N749 residues) expressed in Escherichia coli BL21 at 1 uM by Kinomescan method relative to control
[25] = target: Transient receptor potential cation channel subfamily M member 6 (Homo sapiens) (UniProt Q9BX84); assay: Binding affinity to wild-type human partial length TRPM6 (Q1723 to I1998 residues) expressed in HEK293 cells at 1 uM by Kinomescan method relative to control; type: cell-based
[26] = target: Tyrosine-protein kinase TXK (Homo sapiens) (UniProt P42681); assay: Binding affinity to wild-type human partial length TXK (L238 to W527 residues) expressed in Escherichia coli BL21 at 1 uM by Kinomescan method relative to control

Structure (SMILES)	Activity [1]	Activity [2]	Activity [3]	Activity [4]	Activity [5]	Activity [6]	Activity [7]	Activity [8]	Activity [9]	Activity [10]	Activity [11]	Activity [12]	Activity [13]	Activity [14]	Activity [15]	Activity [16]	Activity [17]	Activity [18]	Activity [19]	Activity [20]	also measured
CCC(=O)Nc1ccc(C(=O)Nc2ccc(Nc3ncc4c(n3)N(C)c3ccc(C)cc3C(=O)N4C)cc2)cc1	62%	64%	100%	90%	100%	93%	90%	77%	100%	97%	97%	80%	87%	99%	100%	62%	86%	100%	100%	74%	Activity [21]: 85%; Activity [22]: 84%; Activity [23]: 79%; Activity [24]: 100%; Activity [25]: 100%; Activity [26]: 93%
C=CC(=O)Nc1ccc(C(=O)Nc2ccc(Nc3ncc4c(n3)N(C)c3ccc(C)cc3C(=O)N4C)cc2)cc1	84%	91%	95%	92%	95%	85%	100%	100%	87%	79%	93%	91%	99%	92%	100%	100%	100%	97%	99%	100%	Activity [21]: 88%; Activity [22]: 75%; Activity [23]: 99%; Activity [24]: 98%; Activity [25]: 96%; Activity [26]: 100%
